From ChEMBL document CHEMBL1124574, “Lipophilic analogues of sparsomycin as strong inhibitors of protein synthesis and tumor growth: a structure-activity relationship study” (J Med Chem, 1989)
Values after ≈ are worked out from the molar mass of the structure shown. Active and inactive are the calls of the source. No cut-off for these calls is given here.

Assays:
WiDr [1] = experiment: In vitro inhibition of cell growth in Human WiDr colon carcinoma cell line; assay type: functional; details: read-out: ID50 (the source's name)
[2] = In Vivo evaluation for the acute toxicity in mice; details: mouse
[3] = (§1) Kinetic constant was determined; assay type: ADME
L1210 [4] = experiment: In Vivo evaluation for the acute toxicity by L1210 clonogenic assay; assay type: functional, Mus musculus
[5] = Water solubility was determined
Escherichia coli [6] = experiment: In vitro inhibition of Puromycin reaction in the ribosomes from Escherichia coli; assay type: functional; details: read-out: ED50 (the source's name)
Escherichia coli [7] = experiment: In vitro inhibition of cell growth in Escherichia coli; assay type: functional; details: read-out: ED50 (the source's name)
Escherichia coli [8] = experiment: In vitro inhibition of modified fragment reaction using ribosomes from Escherichia coli; assay type: functional; details: read-out: ED50 (the source's name)
Saccharomyces cerevisiae [9] = experiment: In vitro inhibition of modified fragment reaction using ribosomes from Saccharomyces cerevisiae; assay type: functional; details: read-out: ED50 (the source's name)
T-24 = experiment: In vitro inhibition of cell growth in T24 bladder carcinoma cell line; assay type: functional; details: Homo sapiens, read-out: ID50 (the source's name)
[10] = lipophilicity parameter (Rm) was determined; details: RP-8 HPTLC, 60% methanol/water
Escherichia coli [11] = experiment: In vitro inhibition of polyuridylic acid dependent polyphenylalanine synthesis using ribosomes from Escherichia coli; assay type: functional; details: read-out: ED50 (the source's name)
L1210 [12] = experiment: In vitro inhibition of cell growth in L1210 murine leukemia cells; assay type: functional; details: Mus musculus, read-out: ID50 (the source's name)
[13] = Partition coefficient (logP); details: octanol/water
Saccharomyces cerevisiae [14] = experiment: In vitro inhibition of polyuridylic acid dependent polyphenylalanine synthesis using ribosomes from Saccharomyces cerevisiae; assay type: functional; details: read-out: ED50 (the source's name)
Escherichia coli [15] = experiment: In vitro inhibition of cell growth in Escherichia coli MRE600; assay type: functional; details: read-out: ED50 (the source's name)
[16] = as §1
[17] = lipophilicity parameter(Rm) was determined; assay type: physicochemical; details: RP-8 HPTLC, 60% methanol/water
In short: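 Rf measured by reversed-phase RP-8 HPTLC, eluent 60% methanol/water; Rm computed as log(1/Rf − 1).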

WiDr [18] = experiment: In vitro inhibition of cell growth in Human WiDr colon carcinoma cell line; NT means not tested; assay type: functional; details: read-out: ID50 (the source's name)
In short: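 Human tumor cell line cytotoxicity measured by the automated PIT method (propidium iodide, ink, Triton X-100); ID50 calculated.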

Saccharomyces cerevisiae [19] = experiment: In vitro inhibition of polyuridylic acid dependent polyphenylalanine synthesis using ribosomes from Saccharomyces cerevisiae; Inactive at 100 uM; assay type: functional
Escherichia coli [20] = experiment: In vitro inhibition of modified fragment reaction using ribosomes from Escherichia coli; Inactive at 100 uM; assay type: functional
In short: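 Peptidyl transferase assayed by the fragment-reaction protocol, but with intact N-acetyl-Phe-tRNA as substrate in place of its terminal pentanucleotide; ribosomes from the organism named in the line; 50% inhibitory value derived.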

EC50 (Escherichia coli [11]) [µM]	Structure (SMILES)	IC50 (WiDr [1]) [µM]	LD50 [2] [mg/kg]	T/C (L1210 [4]) [%]	solubility [5] [µg/mL]	EC50 (Escherichia coli [6]) [µM]	EC50 (Escherichia coli [7]) [µM]	EC50 (Escherichia coli [8]) [µM]	EC50 (Saccharomyces cerevisiae [9]) [µM]	IC50 (T-24) [µM]	Rm [10]	IC50 (L1210 [12]) [µM]	logP [13]	EC50 (Saccharomyces cerevisiae [14]) [µM]	EC50 (Escherichia coli [15]) [µM]	log k0 [16]	other results
80	CCC[S+]([O-])C[C@H](C)NC(=O)/C=C/c1c(C)nc(O)nc1O (stereo not given in full)					0.38						0.45		200	9.5		
6.6	Cc1nc(O)nc(O)c1/C=C/C(=O)N[C@@H](CO)C[S+]([O-])CSC1CCCCC1 (stereo not given in full)					0.04		5.2	12			0.6		5.1	7.5		
3	CCCSC[S+]([O-])C[C@H](CO)NC(=O)/C=C/c1c(C)nc(O)nc1O (stereo not given in full)	0.89			1500 (≈ 3850 µM)	0.08		5.5	7.5	0.65		0.14	-0.665	7	5	0.117	Rm [17]: -0.261
31	Cc1nc(O)nc(O)c1/C=C/C(=O)N[C@@H](CO)C[S+]([O-])CSC(C)(C)C (stereo not given in full)					0.31		27.5	100					900			
140	CCC[S+]([O-])C[C@H](CO)NC(=O)/C=C/c1c(C)nc(O)nc1O (stereo not given in full)					0.23		4.5	6.2			0.75		42	36		
34	CC(=O)NCCSC[S+]([O-])C[C@H](CO)NC(=O)/C=C/c1c(C)nc(O)nc1O (stereo not given in full)					1		60	56			1.9		32	100		
	Cc1nc(O)nc(O)c1/C=C/C(=O)N[C@@H](CO)C[S@@+]([O-])CCl						20										
86	Cc1nc(O)nc(O)c1/C=C/C(=O)N[C@@H](C)C[S+]([O-])CCl (stereo not given in full)						7.5					0.15					ED50 (Saccharomyces cerevisiae [19]): inactive; ED50 (Escherichia coli [20]): inactive
1.8	CCCCCCCCCC[S+]([O-])C[C@H](CO)NC(=O)/C=C/c1c(C)nc(O)nc1O (stereo not given in full)					0.08	3	5000	700			0.14		0.2			
8.5	CCCCCCCCSC[S+]([O-])C[C@H](C)NC(=O)/C=C/c1c(C)nc(O)nc1O (stereo not given in full)	0.28			15 (≈ 33.8 µM)	0.46	15	46	60	0.14	1.151	0.03	> 2.42	1.4			Log Ko [3]: 3.533

Structure (SMILES)	EC50 (Escherichia coli [11]) [µM]	IC50 (WiDr [1]) [µM]	LD50 [2] [mg/kg]	T/C (L1210 [4]) [%]	solubility [5] [µg/mL]	EC50 (Escherichia coli [6]) [µM]	EC50 (Escherichia coli [7]) [µM]	EC50 (Escherichia coli [8]) [µM]	EC50 (Saccharomyces cerevisiae [9]) [µM]	IC50 (T-24) [µM]	Rm [10]	IC50 (L1210 [12]) [µM]	logP [13]	EC50 (Saccharomyces cerevisiae [14]) [µM]	EC50 (Escherichia coli [15]) [µM]	log k0 [16]	other results
CCCCCCCCSC[S+]([O-])C[C@H](CO)NC(=O)/C=C/c1c(C)nc(O)nc1O (stereo not given in full)	1.6	0.22	29.5	151	13 (≈ 28.3 µM)	0.25	4.4	60	300	0.06	0.895	0.1	> 2.42	1.3			Log Ko [3]: 3.333
CCCCCSC[S+]([O-])C[C@H](CO)NC(=O)/C=C/c1c(C)nc(O)nc1O (stereo not given in full)	1	0.4	4.7	386	280 (≈ 671 µM)	0.03		2.6	2.7	0.28	0.16	0.06	0.6	0.17	1	1.168	
CCCCCC[S+]([O-])C[C@H](CO)NC(=O)/C=C/c1c(C)nc(O)nc1O (stereo not given in full)	0.75	0.39	1.6	135	890 (≈ 2310 µM)	0.18	3	7.5	5	0.35	0.235	0.14	0.41	0.14			Log Ko [3]: 1.111
CSC[S+]([O-])C[C@H](CO)NC(=O)/C=C/c1c(C)[nH]c(=O)[nH]c1=O (stereo not given in full)	8.5	0.92	0.26	117	3800 (≈ 10500 µM)	0.1		3.2	2.8	0.91		0.48	-1.71	5.2	11	-0.676	Rm [17]: -0.638
CCCCSC[S+]([O-])C[C@H](CO)NC(=O)/C=C/c1c(C)nc(O)nc1O (stereo not given in full)	1.8	0.31	2.33	156	570 (≈ 1410 µM)	0.06		5.1	4.8	0.23	-0.028	0.1	0.143	1	3	0.777	
CSC[S+]([O-])C[C@H](C)NC(=O)/C=C/c1c(C)nc(O)nc1O (stereo not given in full)	14.6		2.33	216	18000 (≈ 52100 µM)	0.25		18	39	0.44	-0.404	0.07	-0.699	50	5.6	-0.209	IC50 (WiDr [18]): 0.58 µM
CCCCCCC[S+]([O-])C[C@H](CO)NC(=O)/C=C/c1c(C)nc(O)nc1O (stereo not given in full)	0.48	0.28	6.1	330	220 (≈ 551 µM)	0.04	1.4	9	5.8	0.16	0.56	0.15	1.02	0.1			Log Ko [3]: 1.771
CCCCSC[S+]([O-])C[C@H](C)NC(=O)/C=C/c1c(C)nc(O)nc1O (stereo not given in full)	3	0.16	16.5	164	940 (≈ 2430 µM)	0.05		12.1	15	0.09	0.218	0.05	0.819	1.9	2.5	1.29	
